{"source": "ChEMBL document CHEMBL4266007", "about": "“Synthesis and Biological Evaluation of an Indazole-Based Selective Protein Arginine Deiminase 4 (PAD4) Inhibitor” (ACS Med Chem Lett, 2018)", "key": {"Homo sapiens [1]": {"species": "Homo sapiens", "assay": "Ratio of Kinact/Ki for PAD2 (unknown origin) to Kinact/Ki for PAD1 (unknown origin)"}, "Homo sapiens [2]": {"species": "Homo sapiens", "assay": "Ratio of Kinact/Ki for PAD2 (unknown origin) to Kinact/Ki for PAD3 (unknown origin)"}, "Homo sapiens [3]": {"species": "Homo sapiens", "assay": "Ratio of Kinact/Ki for PAD2 (unknown origin) to Kinact/Ki for PAD4 (unknown origin)"}, "Homo sapiens [4]": {"species": "Homo sapiens", "assay": "Ratio of Kinact/Ki for PAD1 (unknown origin) to Kinact/Ki for PAD2 (unknown origin)"}, "Homo sapiens [5]": {"species": "Homo sapiens", "assay": "Ratio of Kinact/Ki for PAD1 (unknown origin) to Kinact/Ki for PAD3 (unknown origin)"}, "Homo sapiens [6]": {"species": "Homo sapiens", "assay": "Ratio of Kinact/Ki for PAD1 (unknown origin) to Kinact/Ki for PAD4 (unknown origin)"}, "Homo sapiens [7]": {"species": "Homo sapiens", "assay": "Ratio of Kinact/Ki for PAD3 (unknown origin) to Kinact/Ki for PAD1 (unknown origin)"}, "Homo sapiens [8]": {"species": "Homo sapiens", "assay": "Ratio of Kinact/Ki for PAD3 (unknown origin) to Kinact/Ki for PAD2 (unknown origin)"}, "Homo sapiens [9]": {"species": "Homo sapiens", "assay": "Ratio of Kinact/Ki for PAD3 (unknown origin) to Kinact/Ki for PAD4 (unknown origin)"}, "Homo sapiens [10]": {"species": "Homo sapiens", "assay": "Ratio of Kinact/Ki for PAD4 (unknown origin) to Kinact/Ki for PAD3 (unknown origin)"}, "[11]": {"target": "T1, Protein-arginine deiminase type-4 (Homo sapiens, UniProt Q9UM07)", "T1 sequence (Q9UM07 whole entry)": "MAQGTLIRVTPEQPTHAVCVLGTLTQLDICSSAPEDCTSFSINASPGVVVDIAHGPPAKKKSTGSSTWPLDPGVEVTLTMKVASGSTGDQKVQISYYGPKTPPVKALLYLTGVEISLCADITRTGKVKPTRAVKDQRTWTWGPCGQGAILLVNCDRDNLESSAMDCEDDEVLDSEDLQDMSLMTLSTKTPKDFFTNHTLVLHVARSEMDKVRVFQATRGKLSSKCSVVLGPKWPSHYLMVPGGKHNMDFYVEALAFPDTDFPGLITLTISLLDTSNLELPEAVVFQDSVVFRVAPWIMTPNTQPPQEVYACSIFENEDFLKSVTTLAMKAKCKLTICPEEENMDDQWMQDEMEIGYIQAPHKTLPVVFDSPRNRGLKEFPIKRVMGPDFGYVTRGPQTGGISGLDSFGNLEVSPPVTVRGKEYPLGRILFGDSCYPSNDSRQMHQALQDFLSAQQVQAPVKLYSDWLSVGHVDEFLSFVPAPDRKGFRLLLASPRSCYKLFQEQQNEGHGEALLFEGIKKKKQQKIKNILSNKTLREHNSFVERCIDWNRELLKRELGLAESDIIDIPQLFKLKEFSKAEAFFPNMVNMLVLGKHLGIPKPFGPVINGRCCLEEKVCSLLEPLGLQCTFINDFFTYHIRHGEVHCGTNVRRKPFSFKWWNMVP", "assay": "Inhibition of PAD4 (unknown origin) preincubated for 15 mins followed by BAEE addition measured after 15 mins by spectrophotometric method"}, "[12]": {"target": "T1, Protein-arginine deiminase type-4", "assay": "Inhibition of PAD4 in human HL60 cells assessed as reduction in A23187-induced citrullinated H4 level at 5 to 10 uM preincubated for 15 mins followed by A23187 addition measured after 15 mins by Western blot analysis", "format": "cell-based", "in_short": "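HL-60 cells differentiated into mature granulocytes, which express PAD4, then stimulated with a calcium ionophore to trigger histone H4 citrullination. Cell lysates were analysed by Western blot using an anti-citrulline histone H4 antibody.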"}, "Homo sapiens [13]": {"species": "Homo sapiens", "assay": "Ratio of Kinact/Ki for PAD4 (unknown origin) to Kinact/Ki for PAD2 (unknown origin)"}, "Homo sapiens [14]": {"species": "Homo sapiens", "assay": "Ratio of Kinact/Ki for PAD4 (unknown origin) to Kinact/Ki for PAD1 (unknown origin)"}}, "note": "pIC50: −log10 of the molar value. Calls of active or inactive are those of the source. The calls are words filed in the database; no cut-off is given here.", "data": [{"smiles": "CCN1Cc2ccc(C(=O)N[C@@H](CCCNC(=N)CF)c3nc4c(OC)cccc4n3C)cc2C1=O", "values": [{"measurement": "Ratio", "setting": "Homo sapiens [1]", "result": "> 5"}, {"measurement": "Ratio", "setting": "Homo sapiens [2]", "result": "> 5"}, {"measurement": "Ratio", "setting": "Homo sapiens [3]", "result": "> 5"}]}, {"smiles": "CC(C)(C)n1nnc([C@H](CCCNC(=N)CCl)NC(=O)c2cccc(C(=O)O)c2)n1", "values": [{"measurement": "Ratio", "setting": "Homo sapiens [4]", "result": "> 3"}, {"measurement": "Ratio", "setting": "Homo sapiens [5]", "result": "> 3"}, {"measurement": "Ratio", "setting": "Homo sapiens [6]", "result": "> 3"}]}, {"smiles": "N=C(CCl)NCCCC1NC(=O)N(Cc2ccc(-c3ccccc3Cl)cc2)C1=O", "note": "(racemic)", "values": [{"measurement": "Ratio", "setting": "Homo sapiens [7]", "result": "> 10"}, {"measurement": "Ratio", "setting": "Homo sapiens [8]", "result": "> 10"}, {"measurement": "Ratio", "setting": "Homo sapiens [9]", "result": "> 10"}]}, {"smiles": "N=C(CCl)NCCCc1nn(CC2CCCC2)c2cccc(Cl)c12", "values": [{"measurement": "Ratio", "setting": "Homo sapiens [10]", "result": 1.3}]}, {"smiles": "N=C(CCl)NCCCc1nn(CC2CCCC2)c2ccc(Cl)cc12", "values": [{"measurement": "Ratio", "setting": "Homo sapiens [10]", "result": 1.6}]}, {"smiles": "Cn1cc(CCCNC(=N)CCl)c2ccccc21", "values": [{"measurement": "pIC50", "setting": "[11]", "result": 3.72}]}, {"smiles": "N=C(CCl)NCCCc1nn(CC2CCCC2)c2cc(Cl)ccc12", "values": [{"measurement": "Ratio", "setting": "Homo sapiens [10]", "result": 2}]}, {"smiles": "N=C(CCl)NCCC[C@H](NC(=O)c1ccccc1)C(N)=O", "values": [{"measurement": "inhibition", "setting": "[12]", "result": "Active"}]}, {"smiles": "N=C(CCl)NCCCc1nn(CC2CCCC2)c2cc(Cl)cc(Cl)c12", "values": [{"measurement": "Ratio", "setting": "Homo sapiens [10]", "result": 7.5}, {"measurement": "Ratio", "setting": "Homo sapiens [13]", "result": 72}, {"measurement": "Ratio", "setting": "Homo sapiens [14]", "result": 3300}]}, {"smiles": "N=C(CCl)NCCCc1nn(CC2CCCC2)c2cc(Cl)c(Cl)c(Cl)c12", "values": [{"measurement": "Ratio", "setting": "Homo sapiens [10]", "result": 11}, {"measurement": "Ratio", "setting": "Homo sapiens [13]", "result": 58}, {"measurement": "Ratio", "setting": "Homo sapiens [14]", "result": 2700}, {"measurement": "inhibition", "setting": "[12]", "result": "Active"}]}]}
